Measurements reported in PMC3923374 (Analytical biochemistry, 2013).
pKi: −log10 of the molar value.

Legend:
[1] = biological target: T1, sigma-2 receptor (Rattus norvegicus, UniProt Q5U3Y7); experiment: radioligand competition with [3H]RHM-1 in rat liver membranes; format: binding; conditions: read-out: Ki for sigma-2 receptors
T1 sequence (Q5U3Y7 1-176): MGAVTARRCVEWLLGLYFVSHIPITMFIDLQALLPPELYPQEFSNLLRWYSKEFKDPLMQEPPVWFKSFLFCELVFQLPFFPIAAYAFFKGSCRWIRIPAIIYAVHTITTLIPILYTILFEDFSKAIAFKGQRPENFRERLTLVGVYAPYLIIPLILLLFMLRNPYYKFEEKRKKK
Outline: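 Rat liver membrane homogenate (~300 μg protein) in 50 mM Tris-HCl, pH 8.0, incubated 60 min at 25°C with 1 nM [³H]RHM-1 (80 Ci/mmol) and test compound at 0.1 nM–10 μM. Stopped with cold 10 mM Tris-HCl/150 mM NaCl, pH 7.4, filtered onto glass-fiber filters presoaked 1 h in 50 mM Tris-HCl, washed three times ice-cold, scintillation counted. Nonspecific binding: 10 μM haloperidol.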

[2] = biological target: sigma-1 receptor (Cavia porcellus, UniProt Q60492); experiment: radioligand competition with [3H]; format: binding; conditions: read-out: Ki for sigma-1 receptors
sigma-1 receptor, sequence (Q60492 whole entry): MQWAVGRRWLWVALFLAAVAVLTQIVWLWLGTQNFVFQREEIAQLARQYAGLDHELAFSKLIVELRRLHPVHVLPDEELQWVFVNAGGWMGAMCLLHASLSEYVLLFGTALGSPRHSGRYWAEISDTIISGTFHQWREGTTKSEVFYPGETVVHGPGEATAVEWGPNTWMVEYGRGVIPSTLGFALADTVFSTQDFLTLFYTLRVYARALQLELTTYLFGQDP

O[C@@H](CN1[C@@H]2CC[C@H]1CC(c1ccccc1)C2)c1cccc(Br)c1 (some centres unmarked) [RHM-138]
pKi [1]: 7.91 | pKi [2]: 6.26
